According to ChEMBL document CHEMBL3734704, “Synthesis and Biological Evaluation of Novel Bouchardatine Derivatives as Potential Adipogenesis/Lipogenesis Inhibitors for Antiobesity Treatment” (J Med Chem, 2015):
The source made the active and inactive calls. The calls are words filed in the database; no cut-off is given here.

How the values were obtained:
[1] = Downregulation of PPAR-gamma mRNA level in mouse 3T3L1 cells at 3 uM after 24 hrs by RT-PCR analysis; assay type: functional, cell-based; conditions: 3T3-L1
Summary of the method: (§1)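 3T3-L1 preadipocytes in adipogenic cocktail with compound (0.3-3.0 µM; 3 µM for the 2 h and 24 h time course). Total RNA extracted, cDNA made from 1 µg RNA with oligo primer, then PCR: 95 °C 10 min, 35 cycles of 95 °C 30 s, annealing 45 s, 72 °C 1 min, final 72 °C 10 min. Normalized to actin; n = 3.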

[2] = Downregulation of C/EBP delta mRNA level in mouse 3T3L1 cells at 0.3 to 3 uM after 24 hrs by RT-PCR analysis; assay type: functional, cell-based; conditions: 3T3-L1; summary of the method: as §1
[3] = Downregulation of C/EBP delta mRNA level in mouse 3T3L1 cells at 3 uM after 2 and 24 hrs by RT-PCR analysis; assay type: functional, cell-based; conditions: 3T3-L1; summary of the method: as §1
[4] = Decrease in triglyceride level in mouse 3T3L1 cells at 1 uM measured during 3 to 6 days by oil red O staining based microscopic analysis; assay type: functional, cell-based; conditions: 3T3-L1
Summary of the method: (§2)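 3T3-L1 cells given 1 µM compound during day 0-3, 0-6, 0-9, 3-6, 3-9 or 6-9 of differentiation. On Day 9, intracellular lipid measured by TG assay (Triton lysate, GPO-POD kit, per protein) and by Oil Red O staining with microscopy; n = 3.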

[5] = test system: HepG2; test: Decrease in triglyceride level in human HepG2 cells at 1 uM after 24 hrs by GPO-POD assay in presence of 0.5 mM oleic acid sodium; assay type: functional
Summary of the method: (§3)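 HepG-2 cells seeded, then after 24 h exposed to 0.5 mM oleic acid sodium plus compound (1 µM; dose series up to 10 µM) for 24 h, DMSO vehicle. Cells lysed in 0.2% Triton X-100 for 1 h, sonicated, centrifuged. Triglyceride measured by GPO-POD kit and cholesterol by kit, both normalized to BCA protein; n = 3.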

[6] = Cell cycle arrest in mouse 3T3L1 cells assessed as number of cells at G0/G1 phase at 3 uM after 24 hrs by flow cytometry (reference value: 37.6%); assay type: functional, cell-based; conditions: 3T3-L1
[7] = Downregulation of SREBP-1c mRNA level in mouse 3T3L1 cells at 3 uM after 24 hrs by RT-PCR analysis; assay type: functional, cell-based; conditions: 3T3-L1; summary of the method: as §1
[8] = Downregulation of FAS level in mouse 3T3L1 cells after 6 days by western blot analysis; assay type: functional, cell-based; conditions: 3T3-L1
Summary of the method: (§4)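 3T3-L1 preadipocytes incubated in adipogenic cocktail with or without compound (0.3, 1.0, 3.0 µM) for the stated periods. Protein levels measured by Western blot (RIPA lysis, PVDF, BSA block, primary 16 h at 4 °C, HRP secondary), normalized to GAPDH/Tubulin and expressed relative to controls; n = 3.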

[9] = Downregulation of ACC level in mouse 3T3L1 cells after 6 days by western blot analysis; assay type: functional, cell-based; conditions: 3T3-L1; summary of the method: as §4
[10] = test system: 3T3-L1; test: Induction of apoptosis in mouse 3T3L1 cells assessed as early apoptotic cells at 0.3 uM after 24 hrs by annexin-V-FITC and PI staining based flow cytometry (reference value: 0.56%); assay type: functional
[11] = test system: 3T3-L1; test: Induction of apoptosis in mouse 3T3L1 cells assessed as viable cells at 1 uM after 24 hrs by annexin-V-FITC and PI staining based flow cytometry (reference value: 98.95%); assay type: functional; conditions: 3T3-L1, 24 h, read-out: Activity
[12] = Upregulation of LKB1 expression in mouse 3T3L1 cells at 3 uM after 2 and 24 hrs by western blot analysis; assay type: functional, cell-based; conditions: 3T3-L1
Summary of the method: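 During 3T3-L1 differentiation with adipogenic cocktail, cells were treated with 3 µM compound for 10 min, 2 h or 24 h. Lysates in RIPA with protease/phosphatase inhibitors were run on SDS-PAGE and Western blotted. Proteins were normalized to GAPDH and expressed relative to the 10 min DMSO group, which was set at 100%; n = 3 independent experiments.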

[13] = test system: 3T3-L1; test: Decrease in lipid droplet accumulation in mouse 3T3L1 cells at 1 uM measured during 0 to 3,0 to 6,0 to 9, 3 to 6, 3 to 9 and 6 to 9 days by oil red O staining based microscopic analysis; assay type: functional, cell-based; summary of the method: as §2
[14] = Downregulation of SCD-1 level in mouse 3T3L1 cells after 6 days by western blot analysis; assay type: functional, cell-based; conditions: 3T3-L1; summary of the method: as §4
[15] = Downregulation of SREBP-1c mRNA level in mouse 3T3L1 cells at 0.3 to 3 uM after 24 hrs by RT-PCR analysis; assay type: functional, cell-based; conditions: 3T3-L1; summary of the method: as §1
[16] = Cell cycle arrest in mouse 3T3L1 cells assessed as number of cells at S phase at 3 uM after 24 hrs by flow cytometry (reference value: 18.1%); assay type: functional, cell-based; conditions: 3T3-L1
[17] = Cell cycle arrest in mouse 3T3L1 cells assessed as number of cells at S phase at 0.3 uM after 24 hrs by flow cytometry (reference value: 18.1%); assay type: functional, cell-based; conditions: 3T3-L1
[18] = test system: 3T3-L1; test: Induction of apoptosis in mouse 3T3L1 cells assessed as early apoptotic cells at 1 uM after 24 hrs by annexin-V-FITC and PI staining based flow cytometry (reference value: 0.56%); assay type: functional
[19] = Decrease in triglyceride accumulation in mouse 3T3L1 cells at 1 uM for 3 days oil red O staining based microscopic analysis; assay type: functional, cell-based; conditions: 3T3-L1
Summary of the method: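 3T3-L1 cells differentiated from 2 days post-confluence with IBMX/dexamethasone/insulin cocktail for 3 days, then insulin medium to Day 6. Compounds at 1 and 10 µM added Day 0 for 3 days. Triglyceride read on Day 6 with Oil Red O (formaldehyde fixation, 30 min stain, isopropanol extraction, OD 510 nm); n = 3.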

[20] = Downregulation of C/EBP alpha mRNA level in mouse 3T3L1 cells at 0.3 to 3 uM after 24 hrs by RT-PCR analysis; assay type: functional, cell-based; conditions: 3T3-L1; summary of the method: as §1
[21] = test system: HepG2; test: Decrease in triglyceride level in human HepG2 cells after 24 hrs by GPO-POD assay in presence of 0.5 mM oleic acid sodium; assay type: functional, cell-based; summary of the method: as §3

O=Cc1c(-c2nc(NCCN3CCCC3)c3ccccc3n2)[nH]c2ccccc12
inhibition [1]: Active
inhibition [2]: Active
inhibition [3]: Active
inhibition [4]: 80%
inhibition (INH) [5]: 70%
Activity [6]: 33.5%
inhibition [7]: Active
inhibition [8]: Dose-dependent effect
inhibition [9]: Dose-dependent effect
Activity [10]: 1.58%
viability at 1 µM [11]: 98%
Activity [12]: Active
inhibition [13]: Active
inhibition [14]: Dose-dependent effect
inhibition [15]: Active
Activity [16]: 3.3%
Activity [17]: 6.4%
Activity [18]: 0.84%
inhibition [19]: 87.6%
inhibition [20]: Active
inhibition [21]: Dose-dependent effect
